Rows were chosen to be rich in hits. Some 4% of all compounds tested hit in one or more screens of this group.
S1P3 antagonist: S1P3 receptor antagonists, primary screen, cell-based. Sphingosine 1-phosphate receptor 3 (Homo sapiens), Q99500. actives 0.27% (n = 170,000). CHO S1P3 NFAT-BLA reporter, FRET fluorescence, antagonist mode. inhibition, % at 4.98 µM;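 active = inhibition above the plate cutoff, the mean inhibition of test wells on that plate plus 3 SD, cut at about 28% in these data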;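 note: cells challenged with S1P at its EC80 of 0.8 µM; blue over green emission ratio from cleaved BLA substrate after 4 h stimulation; 0% = S1P-stimulated wells and 100% = unstimulated DMSO-only wells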
Hsp70 activator: Hsp70 transcriptional activators, primary screen, cell-based, HeLa, Hsp70 promoter luciferase, luminescence, 10 µM | HeLa Hsp70 promoter luciferase reporter; scaled: vehicle 0, proteasome-inhibitor control 100% | activation, % at 10 µM | actives 0.04% (n = 200,000) | AID 1203, 2008;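 active = activation above the mean across all tested compounds plus 3 SD, cutoff set per campaign, cut at about 5.5% in these data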;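 note: 100% = MG132 at 30 µM as the positive control and 0% = DMSO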
CHOP inhibitor: inhibitors of CHOP promoter induction, primary screen, cell-based, unfolded protein response, luciferase reporter; CHO-K1 CHOP-promoter luciferase, tunicamycin-induced, 15-18 h; inhibition, % at 10 µM; actives 3.8% (n = 220,000);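 active = compounds that reduced the stress-induced luciferase reporter signal by more than about 70% of percent inhibition, limit read from the data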;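 note: 0% = tunicamycin plus vehicle and 100% = wells without tunicamycin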
Mdm2 ligase inh: MDM2-luciferase reporter signal enhancers, primary screen, MDM2 E3 ligase inhibitor project, cell-based, luminescence, 1536-well; cell-based MDM2 ubiquitination luciferase reporter, 2 h; 0 = plate control, 100 = twice control, blank-subtracted; AID 1230, 2008; actives 0.11% (n = 210,000); signal enhancement, % at 5 µM; E3 ubiquitin-protein ligase Mdm2 (Homo sapiens), Q00987;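 active = signal enhancement of 30% or more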;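 note: luminescence tracks abundance of the self-degrading MDM2-luciferase fusion protein; higher signal means inhibition of MDM2 E3 ligase activity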
Target sequence (Q00987 whole entry, looked up, the tested form may be a part): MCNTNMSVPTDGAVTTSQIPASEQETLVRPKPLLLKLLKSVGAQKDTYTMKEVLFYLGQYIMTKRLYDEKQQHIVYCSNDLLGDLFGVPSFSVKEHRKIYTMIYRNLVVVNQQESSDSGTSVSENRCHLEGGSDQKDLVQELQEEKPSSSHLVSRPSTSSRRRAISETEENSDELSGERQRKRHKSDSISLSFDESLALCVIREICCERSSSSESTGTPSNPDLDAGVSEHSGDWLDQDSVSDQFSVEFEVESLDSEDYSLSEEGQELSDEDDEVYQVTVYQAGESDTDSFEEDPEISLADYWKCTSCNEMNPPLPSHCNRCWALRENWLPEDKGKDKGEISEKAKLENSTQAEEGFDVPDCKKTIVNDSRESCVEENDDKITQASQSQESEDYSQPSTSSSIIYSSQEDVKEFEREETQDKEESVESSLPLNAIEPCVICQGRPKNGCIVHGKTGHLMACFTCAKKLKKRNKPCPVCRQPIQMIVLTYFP
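test system = mammalian cells stably expressing self-ubiquitinating, self-degrading MDM2 E3–luciferase fusion | quantity = 2000 cells/well | incubation = cell settling 4 h, compound treatment 2 h, both 37 °C | signal = luminescence with SteadyLite reagent, 15 min at room temperature | evaluation = % enhancement relative to plate controls after blank subtraction | benchmarks = plate controls and plate blanks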
* = called active by the depositor.

CCn1c(SCC(=O)Nc2cccc(C)n2)nc2c1c(=O)n(C)c(=O)n2C was read as S1P3 antagonist -18, Hsp70 activator 0, CHOP inhibitor 2 and Mdm2 ligase inh 2.
Screening N#CC(Cc1ccc(OC(F)F)cc1)c1nc2ccccc2[nH]1 (stereo unspecified) returned S1P3 antagonist 10, Hsp70 activator 0, CHOP inhibitor 1 and Mdm2 ligase inh -17.
Screening Cc1cccc2sc(NC(=O)CN(C)S(=O)(=O)c3ccc(Br)s3)nc12 returned Hsp70 activator 0, CHOP inhibitor 85* and Mdm2 ligase inh -7.
Screening C=C(C)COc1ccc2c3c(c(=O)oc2c1OCC(=C)C)CCC3 returned S1P3 antagonist 17, Hsp70 activator 0, CHOP inhibitor 73* and Mdm2 ligase inh -6.
`O=C(c1ccco1)n1nc(-c2ccccc2)nc1NCc1ccco1` gave S1P3 antagonist 18, Hsp70 activator 0, CHOP inhibitor 81* and Mdm2 ligase inh -13.
`Clc1ccsc1-c1ccc2ccccc2n1` gave Hsp70 activator 0, CHOP inhibitor 90* and Mdm2 ligase inh -12.
For C=CCN=C1NN=C(c2cc(C)n(CC=C)c2C)CS1 the results were S1P3 antagonist -6, Hsp70 activator 0, CHOP inhibitor 93* and Mdm2 ligase inh -78.
Cc1c(NC(=O)C2CCCCC2)cc(C(=O)N2CCOCC2)cc1[N+](=O)[O-] was read as S1P3 antagonist 2, Hsp70 activator 0, CHOP inhibitor 23 and Mdm2 ligase inh -32.
`CCOc1ccc(NC(=O)COC(=O)C2(C)CC2(Cl)Cl)c([N+](=O)[O-])c1` (stereo unspecified) gave S1P3 antagonist 3, Hsp70 activator 0, CHOP inhibitor 97* and Mdm2 ligase inh 3.
Cc1cccc(C)c1NC(=O)COc1ccc2c(C)c(Cc3ccccc3)c(=O)oc2c1C was read as S1P3 antagonist -5, Hsp70 activator 0, CHOP inhibitor 96* and Mdm2 ligase inh -8.
Screening CCOc1cccc(-c2cc(-c3n[nH]c(=S)n3CC)c3ccccc3n2)c1 returned Hsp70 activator 0, CHOP inhibitor 87* and Mdm2 ligase inh -8.
CC(=O)c1ccccc1OCC(O)CN1CCN(C(c2ccccc2)c2ccccc2)CC1 (stereo unspecified) was read as S1P3 antagonist 21, Hsp70 activator 0, CHOP inhibitor 75* and Mdm2 ligase inh -8.
For COc1cc(C2NC(=S)NC(C)=C2C(=O)Nc2cc(C)cc(C)c2)ccc1O (stereo unspecified) the results were S1P3 antagonist -6, CHOP inhibitor 0 and Mdm2 ligase inh -10.
CC(C)N(CCO)C(=O)CCc1nnc(Cc2cccc(C(F)(F)F)c2)o1 was read as S1P3 antagonist -24, Hsp70 activator 0, CHOP inhibitor -6 and Mdm2 ligase inh 3.
CC(=O)c1cccc(CN2CCN(CCC(C)C)C(CCO)C2)c1 (stereo unspecified) was read as S1P3 antagonist -8, CHOP inhibitor 17 and Mdm2 ligase inh -11.
Cc1ccc(S(=O)(=O)c2nc(NN(C)C)sc2Cl)cc1 was read as S1P3 antagonist -7, Hsp70 activator 0, CHOP inhibitor 4 and Mdm2 ligase inh -7.
Screening O=[N+]([O-])c1ccc(NCCCNS(=O)(=O)c2ccc(Cl)cc2)c(Cl)c1 returned Hsp70 activator 0, CHOP inhibitor 82* and Mdm2 ligase inh -15.
Screening O=C(NCc1cccs1)C1CCN(S(=O)(=O)c2cccc3nsnc23)CC1 returned S1P3 antagonist -34, Hsp70 activator 0, CHOP inhibitor -1 and Mdm2 ligase inh -10.
Cc1ccccc1-c1noc(-c2ccccc2F)n1 was read as Hsp70 activator 0, CHOP inhibitor 78* and Mdm2 ligase inh -27.
Nc1nc(SCC(=O)Nc2cc(C(F)(F)F)ccc2N2CCOCC2)n[nH]1 was read as S1P3 antagonist -19, Hsp70 activator 0, CHOP inhibitor -32 and Mdm2 ligase inh -5.
`COc1cc([C@@H]2c3cc4c(cc3[C@H](O)C3COC(=O)[C@@H]32)OCO4)cc(OC)c1OC` (stereo partly specified) gave CHOP inhibitor 48.
Oc1c(C(c2ccccc2Cl)N2CCCC2)ccc2cccnc12 (stereo unspecified) was read as S1P3 antagonist -9, Hsp70 activator 0, CHOP inhibitor 102* and Mdm2 ligase inh -11.
CC(=O)n1nc(-c2ccccc2)nc1NCc1ccc(F)cc1 was read as S1P3 antagonist 25, Hsp70 activator 0, CHOP inhibitor 74* and Mdm2 ligase inh -2.
`O=[N+]([O-])c1ccc(NCc2ccc(Cl)cc2)nc1` gave S1P3 antagonist -3, CHOP inhibitor -11 and Mdm2 ligase inh -5.
Screening COc1ccc(N(C(=O)c2ccco2)S(=O)(=O)c2cccs2)cc1 returned S1P3 antagonist -24, Hsp70 activator 0, CHOP inhibitor 39 and Mdm2 ligase inh -7.
For CCC(Oc1cc(Cl)ccc1Cl)C(=O)NN1C(=O)C2C3CCC(C3=C(C)C)C2C1=O (stereo unspecified) the results were Hsp70 activator 0, CHOP inhibitor 87* and Mdm2 ligase inh -4.
`COc1cccc(Cn2c(Oc3ccccc3)nc3c2c(=O)n(C)c(=O)n3C)c1` gave Hsp70 activator 0, CHOP inhibitor 48 and Mdm2 ligase inh -28.
`O=C(N/N=C/c1cccc([N+](=O)[O-])c1)c1cc2c(ccc3ccccc32)o1` gave Hsp70 activator 0, CHOP inhibitor -29 and Mdm2 ligase inh 0.
CCOC(=O)C1CCCN(S(=O)(=O)c2ccc(Br)s2)C1 (stereo unspecified) was read as S1P3 antagonist -41, Hsp70 activator 0, CHOP inhibitor 31 and Mdm2 ligase inh -5.
CCN(CC)c1ccc(/C=C2/C(=O)c3ccc(C(=O)O)cc3C2=O)cc1 was read as S1P3 antagonist -5, Hsp70 activator 1, CHOP inhibitor 7 and Mdm2 ligase inh 63*.
`C=CCO/N=C(/C)c1c(O)c(CC)c(-c2ccccc2)n(-c2ccccc2)c1=O` gave Hsp70 activator 0 and CHOP inhibitor 72*.
CCN(CC(N)=O)S(=O)(=O)c1ccc(F)cc1 was read as S1P3 antagonist -5, Hsp70 activator 0, CHOP inhibitor 10 and Mdm2 ligase inh -7.
For CCOC(=O)Cn1nc(-c2ccc(C)cc2)c2ccccc2c1=O the results were S1P3 antagonist 14, Hsp70 activator 0, CHOP inhibitor 43 and Mdm2 ligase inh -8.
For COc1ccc2nc(/C=N/NC(=O)[C@H](C)NC(=O)OC(C)(C)C)ccc2c1 the results were S1P3 antagonist -2, Hsp70 activator 0, CHOP inhibitor 12 and Mdm2 ligase inh -11.

Screening results deposited in PubChem BioAssay by several laboratories.
